Results as given in ChEMBL document CHEMBL1137702, “Identification of hydrolytically stable and selective P2Y(1) receptor agonists” (Eur J Med Chem, 2009).
The source made the active and inactive calls. The calls are words filed in the database; no cut-off is given here.

What was measured:
[1] = Stability at 77 ug/ml after 30 mins by HPLC in presence of calf intestine alkaline phosphatase; format: ADME; details: cattle, isolated protein, 0.5 h
P2Y purinoceptor 2 = P2Y purinoceptor 2 (Homo sapiens, UniProt P41231); assay: Antagonist activity at human P2Y2 receptor expressed in human 1321N1 cells assessed as inhibition of UTP-induced increase in intracellular calcium concentration by dual-excitation spectrofluorimetric analysis; format: functional, cell-based
Sequence of P2Y purinoceptor 2 (P41231 whole entry): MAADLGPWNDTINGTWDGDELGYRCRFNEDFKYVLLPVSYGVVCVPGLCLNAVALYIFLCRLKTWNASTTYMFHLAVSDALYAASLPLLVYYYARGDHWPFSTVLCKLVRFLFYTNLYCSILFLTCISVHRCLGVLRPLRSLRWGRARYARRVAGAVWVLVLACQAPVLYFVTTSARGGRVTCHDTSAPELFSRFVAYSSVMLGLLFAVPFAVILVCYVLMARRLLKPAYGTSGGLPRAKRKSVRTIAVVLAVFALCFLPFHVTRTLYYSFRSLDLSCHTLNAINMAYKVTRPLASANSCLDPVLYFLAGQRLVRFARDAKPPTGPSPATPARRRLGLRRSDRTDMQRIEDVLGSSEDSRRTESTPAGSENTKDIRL
In short: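 Fura-2-loaded suspensions of stably transfected 1321N1 cells were assayed at 37 °C in HEPES-buffered saline pH 7.4 with 1 mM Ca2+ and Mg2+. […] [Ca2+]i was read by dual-excitation spectrofluorometry.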

[2] = biological target: T1, Ectonucleoside triphosphate diphosphohydrolase 1 (Homo sapiens) (UniProt P49961); assay: Activity of human NTPDase 1 expressed in human 293T cells assessed as drug hydrolysis at 100 uM after 20 mins relative to ATP; format: cell-based; parameters: scale not given: the % may be the effect or the level left
T1 sequence (whole entry): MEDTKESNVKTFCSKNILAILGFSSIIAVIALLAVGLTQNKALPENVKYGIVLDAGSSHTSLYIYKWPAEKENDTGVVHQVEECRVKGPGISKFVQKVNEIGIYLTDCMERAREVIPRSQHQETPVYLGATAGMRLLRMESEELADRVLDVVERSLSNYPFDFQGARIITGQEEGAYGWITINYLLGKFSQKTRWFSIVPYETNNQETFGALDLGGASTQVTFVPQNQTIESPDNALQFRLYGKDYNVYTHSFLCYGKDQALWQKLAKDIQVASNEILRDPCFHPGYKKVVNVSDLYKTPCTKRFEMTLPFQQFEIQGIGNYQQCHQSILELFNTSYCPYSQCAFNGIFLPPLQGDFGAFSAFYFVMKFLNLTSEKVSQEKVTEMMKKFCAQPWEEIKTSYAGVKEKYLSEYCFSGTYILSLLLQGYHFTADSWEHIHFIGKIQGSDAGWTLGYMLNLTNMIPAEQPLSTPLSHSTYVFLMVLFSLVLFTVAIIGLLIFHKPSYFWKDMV
In short: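 Human NTPDase1, 2, 3 or 8 in crude extracts of transfected 293T cells, pre-incubated 3 min at 37 °C in Tris-Ringer buffer pH 7.4. […] Untransfected-cell extract activity subtracted.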

[3] = Dissociation constant, pKa of the compound; format: physicochemical
P2Y purinoceptor 1 = P2Y purinoceptor 1 (Meleagris gallopavo, UniProt P49652); assay: Agonist activity at turkey P2Y1 receptor expressed in human 1321N1 cells assessed as increase in intracellular calcium concentration by dual-excitation spectrofluorimetric analysis; format: functional, cell-based
Sequence of P2Y purinoceptor 1 (P49652 whole entry): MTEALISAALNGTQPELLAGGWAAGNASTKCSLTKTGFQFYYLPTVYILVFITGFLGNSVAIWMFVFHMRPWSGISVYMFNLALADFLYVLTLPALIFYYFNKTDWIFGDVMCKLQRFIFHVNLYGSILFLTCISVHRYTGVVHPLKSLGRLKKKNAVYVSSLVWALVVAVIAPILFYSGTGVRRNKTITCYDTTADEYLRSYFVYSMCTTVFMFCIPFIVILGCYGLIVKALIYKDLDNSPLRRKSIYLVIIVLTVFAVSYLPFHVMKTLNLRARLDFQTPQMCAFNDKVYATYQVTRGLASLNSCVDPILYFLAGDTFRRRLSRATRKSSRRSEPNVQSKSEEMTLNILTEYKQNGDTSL

[4] = Chemical stability assessed as hydrolysis half life at 1.5 mg at pH 1.4 measured at 24 hrs interval for 12 days by 31P NMR analysis; format: physicochemical
In short: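 1.5 mg in 0.2 M HCl/KCl with D2O, pH adjusted to 1.4, kept at 37 °C. 31P NMR spectra, 500 scans each, were recorded about every 24 h for 12 days to obtain half-life.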

Serum = assay: Metabolic stability in human serum assessed as hydrolysis half life at 0.25 mM measured for 4 days by HPLC; format: ADME, cell-free; details: 96 h, 250 µM
In short: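 Human serum (healthy donors; clotted 12 h at 4 °C, spun 1500 × g, stored −80 °C) diluted with RPMI-1640, incubated with 0.25 mM nucleotide at 37 °C for 1–96 h. Stopped with HCl, neutralized with KOH, analysed by C18 HPLC (KH2PO4 pH 4.5/acetonitrile). t1/2 from peak-area change.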

Activity (P2Y purinoceptor 2) | Activity [2] [%] | Structure (SMILES) | Stability [1] | pKa [3] | EC50 (P2Y purinoceptor 1) [nM] | half-life [4] [h] | t1/2 (Serum) [h]
inactive | 1 | BP(=O)(OC[C@H]1O[C@@H](n2cnc3c(N)ncnc32)[C@H](O)[C@@H]1O)OP(=O)(O)CP(=O)(O)O (stereo not given in full) |  |  |  |  | 
inactive | < 1 | BP(=O)(OC[C@H]1O[C@@H](n2cnc3c(N)nc(SC)nc32)[C@H](O)[C@@H]1O)OP(=O)(O)CP(=O)(O)O (single isomer, unassigned; diastereomer A) |  |  |  |  | 
inactive | < 1 | BP(=O)(OC[C@H]1O[C@@H](n2cnc3c(N)nc(SC)nc32)[C@H](O)[C@@H]1O)OP(=O)(O)CP(=O)(O)O (single isomer, unassigned; diastereomer B) |  |  |  |  | 
inactive | 0 | BP(=O)(OC[C@H]1O[C@@H](n2cnc3c(N)ncnc32)[C@H](O)[C@@H]1O)OP(=O)(O)CP(=O)(O)O (single isomer, unassigned; diastereomer B) |  |  |  |  | 

Structure (SMILES) | Activity (P2Y purinoceptor 2) | Activity [2] [%] | Stability [1] | pKa [3] | EC50 (P2Y purinoceptor 1) [nM] | half-life [4] [h] | t1/2 (Serum) [h]
CSc1nc(N)c2ncn([C@@H]3O[C@H](COP(=O)(O)OP(=O)(O)CP(=O)(O)O)[C@@H](O)[C@H]3O)c2n1 | inactive | 8 | Stable | 8.4 | 80 | 65 | 12.7
